Screening results as filed in PubChem BioAssay.
Hits are enriched below; roughly 1.9% of the tested compounds scored in any of these assays.
H9c2 TAG inh: reduces triacylglycerol accumulation in H9c2 cells | Nile Red lipid (TAG) fluorescence; cells loaded with 200 µM oleic acid | inhibition, % at 12.5 µM | hit rate 0.66% among 230,000;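 active = pattern-corrected inhibition of lipid staining of at least 50% with the nuclear-stain viability signal not falling by more than 50%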;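 also: 0% = DMSO wells and 100% = triacsin C control wells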
ABHD5 PLIN5 PPI: blocks binding of human ABHD5 to perilipin-5 | Q00G26+Q8WTS1 | Split G. princeps luciferase complementation, luminescence, 4 h | inhibition, % at 4 µM | hit rate 0.78% among 360,000 | AID 602281;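 active = inhibition above the mean inhibition across every tested compound plus 3 SD, cut at about 22% in these data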;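 also: 0% = DMSO only wells and the 100% control is not disclosed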
HIF act: HIF pathway transcriptional activation; AID 1910; U2OS HRE-luciferase reporter, luminescence; normalized: DMSO 0%, desferrioxamine 100%; activation, % at 7.5 µM (by protocol); hit rate 0.32% among 300,000;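 active = mean activation of at least 10% of the iron chelator positive control signal, with at least half of replicates also reaching 10%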
Hsp70 act: transcriptional activators of Hsp70; HeLa Hsp70 promoter luciferase reporter, luminescence; scaled: vehicle 0, proteasome-inhibitor control 100%; activation, % at 10 µM; hit rate 0.04% among 200,000; AID 1203;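 active = activation above the mean across all tested compounds plus 3 SD, cutoff set per campaign, cut at about 5.5% in these data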;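 also: 100% = MG132 at 30 µM as the positive control and 0% = DMSO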
FXN GAA850 act: increases GAA850 frataxin promoter reporter activity; HEK293 lucGAA850 FXN promoter luciferase reporter, 24 h; percent of 10 µM SAHA response; activation, % at 6 µM; hit rate 0.56% among 360,000; AID 540364;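 active = activation above the average of all compounds screened plus 3 SD, cutoff fixed separately per campaign, cut at about 7.5% in these data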;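 also: 0% = DMSO wells and 100% = 10 µM SAHA wells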
Rad51 HR inh: Rad51 (human) homologous recombination inhibition; Q06609; hRad51 DNA strand exchange, fluorescence dequenching; inhibition, % at 10 µM; hit rate 0.085% among 200,000;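 active = inhibition above 40% at the single screening dose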;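 also: 0% = DMSO control wells and 100% = blanks with heterologous ssDNA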
Target sequence (Q06609 whole entry, looked up): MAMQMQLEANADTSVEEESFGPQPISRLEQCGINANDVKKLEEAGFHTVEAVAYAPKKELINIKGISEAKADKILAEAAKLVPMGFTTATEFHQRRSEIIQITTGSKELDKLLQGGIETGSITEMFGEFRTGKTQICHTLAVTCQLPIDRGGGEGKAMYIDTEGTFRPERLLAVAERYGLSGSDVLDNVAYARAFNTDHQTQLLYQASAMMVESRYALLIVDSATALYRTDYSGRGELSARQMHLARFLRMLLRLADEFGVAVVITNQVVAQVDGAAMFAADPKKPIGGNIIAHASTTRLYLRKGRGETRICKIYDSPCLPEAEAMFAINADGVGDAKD
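Material: hRad51 filaments on single-stranded DNA; Reagent: Donor/quencher-labelled 47-bp dsDNA substrate; Compound: 10 µM final, single point; Schedule: 37 °C 15-min filament assembly, 30-min compound preincubation, 15-min exchange; Technique: FRET fluorescence, excitation 485 nm, emission 520 nm; Benchmarks: control wells and blank wells on each plate.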
* marks the source's active call; other numbers are inactive results; nt = no result shown; ! = not active in a repeat.

SMILES	H9c2 TAG inh	ABHD5 PLIN5 PPI	HIF act	Hsp70 act	FXN GAA850 act	Rad51 HR inh
Cc1c(C(=O)N2CCOCC2)cc(C(C)(C)C)n1-c1ccccc1	5	-4	0	nt	1	-16
COC(=O)C1=C(C)NC2=C(C(=O)CCC2)C1c1cn(Cc2ccc(Cl)cc2Cl)nc1-c1ccccc1 (stereo unspecified)	6	-1	-25	0	5	12
OCCCCCN=c1cc(-c2ccccc2)oc2ccc(Cl)cc12	36	7	2	1	-2	1
C[C@H](CO)N1C[C@H](C)[C@@H](CN(C)C(=O)Nc2ccccc2)Oc2ccc(NC(=O)Cc3ccccc3)cc2C1=O	17	0	nt	nt	0	nt
CCOc1ccc(NC(=O)CNC(=O)Cc2ccccc2)cc1	nt	-3	0	nt	5	nt
COc1ccc(CNC(=O)Cn2ncn3c(cc4ccccc43)c2=O)cc1	-5	2	1	nt	4	-11
Nc1nc(NCc2ccccc2Cl)n(-c2ccccc2)n1	nt	0	1	nt	1	nt
COc1ccc2cc1Oc1ccc(cc1)C[C@H]1c3c(cc(OC)c4c3Oc3c(ccc5c3[C@H](C2)N(C)CC5)O4)CCN1C	109*	10	nt	nt	3	nt
C=CCNc1oc(-c2ccc(OCC)cc2)nc1C#N	nt	-1	1	0	4	5
O=C(COc1ccccc1)Nc1ccc(NC(=O)c2ccco2)cc1	-5	-7	2	0	1	nt
c1nc(Nc2ccc(N3CCOCC3)cc2)c2ccsc2n1	0	0	2	nt	4	8
Cc1ccc2cc(C(c3nnnn3C(C)(C)C)N3CCCCCC3)c(=O)[nH]c2c1 (stereo unspecified)	nt	2	1	0	4	-1
CCCNC(=O)COc1cccc(C(=O)NCc2ccccc2)c1	8	4	0	0	4	5
C=CCNc1oc(-c2ccc(OC)cc2)nc1C#N	nt	-10	2	0	5	89*
CCN1C(N(C)CCc2c[nH]c3ccccc23)=N[C@@H](c2cccc(C(F)(F)F)c2)C(C(=O)OC)=C1C	112*	1	nt	nt	-5	nt
COc1ccc(/C=C/c2ccc3cccc(O)c3n2)c(OC)c1OC	nt	-12	8	nt	8.9*	nt
CCC/C(O)=C1\C(=O)CC(C)(C)CC1=NCc1ccccc1	-18	-3	77*	nt	0	-1
CCOC(=O)CNC(=O)CN1CCCN(S(=O)(=O)c2ccc(Br)s2)CC1	0	6	nt	0	3	nt
Cc1csc(NC(=O)CSc2ccc(-c3ccccn3)nn2)n1	10	2	2	0	2	5
O=S(=O)(c1cc(F)ccc1F)N1CCN(c2ncccn2)CC1	-13	3	0	nt	2	nt
CC1(C)Cc2c(cnn2-c2ccccc2)C(NC(=O)CCc2ccc(=O)[nH]n2)C1 (stereo unspecified)	1	7	0	nt	1	nt
COCC(=O)N[C@H]1CC[C@@H](CC(=O)OC)O[C@@H]1CO	nt	4	nt	nt	nt	nt
COc1ccc(/C=C/C(=O)NCCSCc2ccco2)cc1	nt	-3	0	0	4	nt
CC1CCN(c2ccc(NC(=O)C3CCCN3S(=O)(=O)c3ccc(F)cc3)cc2)CC1 (stereo unspecified)	11	-7	nt	nt	-2	nt
Cc1ccc2ccc(C(Nc3ccccn3)c3ccccc3)c(O)c2n1 (stereo unspecified)	10	4	0	0	-2	2
SMILES	H9c2 TAG inh	ABHD5 PLIN5 PPI	HIF act	Hsp70 act	FXN GAA850 act	Rad51 HR inh
COc1ccc(N=C2NC(=O)/C(=C\C=C\c3ccco3)S2)cc1	2	22*	0	0	1	0
CCN1C(=O)[C@H]2[C@@H](c3ccc(C)cc3)N3C(=O)N(c4ccc(C)cc4)C(=O)[C@@]3(Cc3ccccc3)[C@H]2C1=O	13	-2	0	nt	-7	nt
CC(C)(C)c1ccc(Oc2ncccc2NC(=O)c2cccs2)cc1	-6	-3	0	nt	2	18
COCCn1c(SCc2ccc(C)cc2)nc2c1c(=O)[nH]c(=O)n2C	-25	-2	0	nt	2	nt
CCC(C)(C)n1nnnc1C(c1cc2cc(C)ccc2[nH]c1=O)N1CCCC1 (stereo unspecified)	nt	-3	-1	0	10.0*	8
N#Cc1c(NC(=O)c2cccc(S(=O)(=O)Nc3ccc(C(=O)O)cc3)c2)sc2c1CCCC2	-11	0	0	nt	0	nt
C/C(=N\NC(=O)C12CCC(C)(C(=O)O1)C2(C)C)c1ccccc1O (stereo unspecified)	52*	5	1	nt	1	nt
COc1cc(CNc2cccc(C(=O)O)c2)cc(Br)c1OCC(=O)NC(C)(C)C	nt	1	-1	0	4	-20
CCOC(=O)Cn1c2ccccc2c2nc3ccccc3nc21	17	-5	1	0	1	-3
C=CCn1c(N)c(C(=O)Nc2cccc(C)c2)c2nc3ccccc3nc21	49	-4	0	0	4	-4
CCN(CC)CCNc1cc(C)nc2c1C(=O)C(=O)C=C2N1CCCCC1	82*	5	42*	0	-5	1
CC(C)[C@H](NC(=O)c1ccccc1Cl)C(=O)Nc1nc(-c2ccccn2)cs1	-17	-3	20*	0	1	-1
O=[N+]([O-])c1ccc(NS(=O)(=O)c2ccc(Cl)c(Cl)c2)cc1	nt	-6	nt	nt	nt	nt
Oc1c(C(Nc2ccccn2)c2ccccn2)ccc2cccnc12 (stereo unspecified)	-23	7	14*	0	-8	nt
Oc1ccccc1C(Nc1nccs1)c1ccc2cccnc2c1O (stereo unspecified)	52*	7	21*	nt	-7	-1
O=C(Nc1nc(-c2ccccn2)cs1)c1ccccc1-n1cnnn1	51*	-2	52*	nt	-6	13
Cc1cc(C)c(C(=O)N2CCCC(N3CCN(c4cccc(C(F)(F)F)c4)CC3)C2)o1 (stereo unspecified)	nt	0	135*	nt	-2	nt
O=C(Nc1nc(-c2ccccn2)cs1)c1cc(Cl)ccc1[N+](=O)[O-]	12	-4	36*	0	-4	11
C=CCn1c(N)c(C(=O)Nc2ccc(C)c(C)c2)c2nc3ccccc3nc21	54*	0	0	0	0	2
O=C(Cn1ncn2c(cc3ccccc32)c1=O)NCc1ccco1	nt	29*	nt	0	0	-3
CN1C/C(=C/c2ccccc2[N+](=O)[O-])C(=O)/C(=C\c2ccccc2[N+](=O)[O-])C1	69*	-4	nt	nt	6	nt
O=C(O)c1cc(-c2ccco2)nc2ccc(Br)cc12	3	29*!	2	0	-1	-22
C=CCC(O)(CC=C)CNC(=O)C1CCC(=O)N(CCCc2ccccc2)C1 (stereo unspecified)	-12	-10	-1	nt	0	nt
CCNC(=O)COc1cccc(C(=O)NCc2ccccc2)c1	3	3	75*	0	2	2
